HIF activator: HIF pathway transcriptional activation | U2OS HRE-luciferase reporter, luminescence; normalized: DMSO 0%, desferrioxamine 100% | activation, % at 7.5 µM (by protocol) | 0.32% of 300,000 active;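 active means mean activation of at least 10% of the iron chelator positive control signal, with at least half of replicates also reaching 10%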
procasp3 activ: activators of human procaspase-3. recombinant procaspase-3 D3A, Ac-DEVD-pNA absorbance 405 nm. activation, % at 8.5 µM. P42574. AID 463141. 0.11% of 330,000 active;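 active means activation above the mean of all tested compounds plus 3 SD, cut at about 21% in these data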
Target sequence (P42574 whole entry D9A/D28A/D175A): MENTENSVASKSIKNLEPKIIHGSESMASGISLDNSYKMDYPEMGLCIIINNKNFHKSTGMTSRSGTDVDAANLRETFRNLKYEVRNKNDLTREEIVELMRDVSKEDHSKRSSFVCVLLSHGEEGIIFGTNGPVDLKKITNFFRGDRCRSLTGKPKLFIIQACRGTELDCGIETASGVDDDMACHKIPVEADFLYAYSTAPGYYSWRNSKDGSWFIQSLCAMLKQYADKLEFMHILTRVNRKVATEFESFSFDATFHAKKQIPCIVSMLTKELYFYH
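Assay system – Procaspase-3 D3A mutant · Benchmarks – DMSO low control, extra-enzyme high control · Technique – 405 nm absorbance of p-nitroaniline, reads at 0 and 120 min · Doses – 8.5 µM nominal · Measure – % activation between DMSO and enzyme-spiked controls · Also added – Ac-DEVD-pNA chromogenic peptide substrate · Schedule – 1 h compound preincubation, 2 h substrate hydrolysis at 25 °C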
GAA850 FXN act: activators of GAA850 frataxin (FXN) promoter | activation, % at 6 µM | 0.56% of 360,000 active | HEK293 lucGAA850 FXN promoter luciferase reporter, 24 h; percent of 10 µM SAHA response;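 active means activation above the average of all compounds screened plus 3 SD, cutoff fixed separately per campaign, cut at about 7.5% in these data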
Calb FLC: C. albicans growth modulation with fluconazole; C. albicans CaCi-2 (fluconazole-resistant clinical isolate) + fluconazole, Alamar Blue growth, 48 h; growth inhibition, % (no concentration beside the values); 0.57% of 300,000 active;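 active means growth inhibition above about 58% in most replicates, limit read from the data, passing the limit was not always enough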;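 further: all wells also contain fluconazole at 8 µg/ml as a sub-toxic cotreatment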
procasp7 counter: counter-screen: procaspase-7 (human) activation. 0.093% of 330,000 active. P55210. recombinant procaspase-7, Ac-DEVD-pNA absorbance 405 nm; D23A/D198A/D206A triple mutant, cannot self-cleave; scale: DMSO 0, 5 µM enzyme 100. activation, % at 8.5 µM. AID 463210;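 active means percent activation above the screen-wide mean plus 3 SD, cut at about 25% in these data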
Target sequence (P55210 whole entry D23A/D198A/D206A): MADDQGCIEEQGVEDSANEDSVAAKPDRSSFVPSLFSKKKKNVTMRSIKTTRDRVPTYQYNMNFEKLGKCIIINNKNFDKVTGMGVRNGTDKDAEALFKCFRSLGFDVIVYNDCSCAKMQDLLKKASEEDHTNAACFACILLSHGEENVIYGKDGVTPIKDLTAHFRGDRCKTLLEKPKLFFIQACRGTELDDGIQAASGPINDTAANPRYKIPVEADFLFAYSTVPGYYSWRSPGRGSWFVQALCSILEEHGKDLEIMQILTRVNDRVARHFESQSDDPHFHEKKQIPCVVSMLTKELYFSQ
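Test system: Procaspase-7 triple mutant (PC-7 D3A). Also added: Ac-DEVD-pNA substrate, 400 µM as added. Schedule: 1 h enzyme–compound preincubation and 2 h substrate reaction, both 25 °C. Signal: p-Nitroaniline absorbance at 405 nm, read at 0 and 120 min. Control set: low DMSO alone, high DMSO plus 5 µM PC-7.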
Neddylation inh: cullin neddylation inhibition; P61081+Q13564; TR-FRET cullin neddylation, biochemical; inhibition, % at 25 µM; 0.58% of 360,000 active; in the data active means inhibition above about 36%
Neddyl conf: confirmation of human cullin neddylation inhibitors; shares compounds with Neddylation inh; TR-FRET cullin neddylation biochemical assay; calls only at 25 µM; 13% of 1,800 active; in the data active means inhibition above about 40%;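 further: neddylation substrate is the cullin 1 ring ligase complex with SKP2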
Numbers stand for hits; 0 = inactive; ? = inconclusive; - = no result given; + = active, no number. Compounds with a hit are over-represented: about 1.9% of the library has one in this group of screens.

SMILES	HIF activator	procasp3 activ	GAA850 FXN act	Calb FLC	procasp7 counter	Neddylation inh	Neddyl conf
O=C(Nc1ccccc1Cl)c1ccc([N+](=O)[O-])o1	0	0	0	100.3	0	0	-
O=C(Nc1nc2n(n1)C(c1ccccc1)CC(c1ccc(Cl)cc1)N2)c1ccco1 (stereo not drawn)	0	0	0	0	0	0	-
COc1cc2c(cc1OC)C(c1cccs1)NCC2 (stereo not drawn)	0	0	0	0	0	0	-
C/C=C(\C)C(=O)O[C@H](c1cc2ccc(=O)oc2cc1OC)[C@@H](O)C(C)(C)O	-	0	0	-	0	36.6	0
Cc1cc2n(n1)C(c1ccc(O)cc1)Nc1ccccc1-2 (stereo not drawn)	0	0	0	0	0	42	0
COc1ccc(N2CCN(C(=O)CCCCCn3c(=S)[nH]c4ccc(N5CCOCC5)cc4c3=O)CC2)cc1	-	-	0	-	-	-	-
COCCn1cc(C(=O)N2CCCC(C)C2)c2c3ccccc3n(C)c2c1=O (stereo not drawn)	0	0	0	0	0	42	0
COC(=O)C1=C(C)N(C)C(=O)NC1c1cc(Cl)cc(Cl)c1OC (stereo not drawn)	-	0	0	0	0	0	-
Cc1cc(N/C(=N/S(=O)(=O)c2ccc(F)cc2)c2ccccc2)n(-c2ccccc2)n1	0	0	0	0	0	52	0
Cc1nn(C)cc1C(C)NC(=O)c1cc(COc2cccc3cnccc23)on1 (stereo not drawn)	0	0	0	0	0	41	+
CCOc1ccc(/C=N/NC(=O)c2cc3ccccc3cc2OC)cc1	0	0	0	0	0	42	0
COc1ccc(CCNC(=O)CSc2nc3c(sc(=S)n3-c3ccccc3)c(=O)[nH]2)cc1OC	-	-	0	-	-	0	-
CN1CCCN(Cc2nc(-c3cccc(C(F)(F)F)c3)no2)CC1	0	0	0	0	0	0	-
CCCCNC(=O)CCCCCn1c(=O)[nH]c2cc(C(=O)OC)ccc2c1=O	0	0	0	0	0	0	-
COCc1cc(CN2CCN(C)CC2)c(O)c2ncccc12	0	0	0	107.5	0	0	-
Cc1cc(O)c(/C=N/Nc2ccc(Cl)cc2)c(=O)o1	0	0	0	87.1	0	0	-
COc1ccc(-c2nn(-c3ccccc3)cc2C2CC(c3cccs3)=NN2C(=O)CCC(=O)O)cc1 (stereo not drawn)	0	0	0	0	0	46	0
CC(=O)Nc1ccc(N/C=C(\C=O)c2nc3ccccc3o2)cc1	0	0	0	0	0	-	-
NC(=S)NNC(=O)Nc1cccc(Cl)c1	0	0	0	0	0	0	-
O=C(Nc1cc2c(cc1Cl)OCCCO2)c1ccco1	0	0	0	0	0	0	-
CCN(CC)c1ccc(/C=N/NC(=O)c2ccc3nc[nH]c3c2)c(O)c1	95.6	0	0	109.3	0	38.3	-
Cc1nc(NCc2ccco2)c2c(C)c(C)sc2n1	0	0	0	0	0	0	-
Clc1ccc(-c2nc3cnccn3c2Nc2ccc3c(c2)OCO3)cc1	0	0	0	0	0	41	0
Cc1cc(/C=C(\C#N)C(=O)OCC(=O)NC(=O)NC(C)(C)C)c(C)n1CCC(C)C	0	0	0	0	0	40	0
CCOc1ccc(-n2cc(C(=O)Nc3cccc(Cl)c3)c3cc(OC)c(OC)cc3c2=O)cc1	0	0	0	0	0	0	-
SMILES	HIF activator	procasp3 activ	GAA850 FXN act	Calb FLC	procasp7 counter	Neddylation inh	Neddyl conf
CCOC(=O)N1CCC(Nc2c(-c3ccc(C)cc3)c(=O)c2=O)CC1	0	0	0	0	0	0	-
C=Cc1ccc(Cn2c(C)c(C(=O)NCc3cccc(C)c3)sc2=O)cc1	-	-	0	-	-	0	-
Cc1ccc(N(CC(=O)NCC2CCCO2)C(=O)CCC(=O)Nc2cc(C)on2)cc1 (stereo not drawn)	0	0	0	0	0	0	-
COc1ccc(C2CC(c3ccc(OC)cc3)n3nc(NC(=O)c4ccco4)nc3N2)cc1 (stereo not drawn)	0	0	0	0	0	39	0
O=c1[nH]cnc2c1c(-c1ccccc1)cn2-c1ccc(Br)cc1	0	0	0	0	0	0	-
COc1cc(Br)cc(/C=N/NC(=O)Cc2ccccc2)c1O	0	0	0	0	0	65	0
COc1ccc(C=NNC(=O)c2ccccc2OCc2ccc(F)cc2)c(OC)c1	-	0	0	-	0	42	0
COc1ccccc1S(=O)(=O)N(C)C[C@H]1OCc2cn(nn2)CCCC(=O)N([C@@H](C)CO)C[C@@H]1C	-	-	0	-	-	0	-
Cn1c(=NC(=O)CS(=O)(=O)c2ccccc2)sc2ccccc21	0	0	0	0	0	0	-
CCOC(=O)C(=CNc1ccc2c(c1)nnn2-c1ccc(Cl)cc1)C(=O)OCC	0	0	0	0	0	44	-
O=C(NC1CCCN(Cc2ccc(Cl)cc2)C1)c1cnc2ccccn2c1=O (stereo not drawn)	0	0	0	0	0	41	-
COC(=O)C(NC(=O)c1c(C)nn(C)c1Cl)c1ccccc1 (stereo not drawn)	609	0	0	0	0	0	-
CCCCN(C=O)c1c(CC)nc2ccc(C(=O)NCCOc3ccc(OC)cc3)cn12	-	-	0	-	-	0	-
COc1ccc(/C=N/Nc2cc(C)nc3c(C)cccc23)cc1	0	0	0	0	0	51.9	-
C/C(=N\NC(=O)c1nnn(-c2nonc2N)c1CN(C)c1ccccc1)c1ccccc1O	0	0	0	0	0	-	-
CN([C@@H](C(=O)OC(C)(C)C)c1ccccc1)S(=O)(=O)c1cccc(S(=O)(=O)N(C)[C@@H](C(=O)OC(C)(C)C)c2ccccc2)c1	0	0	0	0	0	0	-
c1ccc(-c2oc3ncnc(NCCCN4CCOCC4)c3c2-c2ccccc2)cc1	0	0	0	0	0	52	+
COc1ccc2oc(C(=O)NC(C)(C)C)c(C)c2c1	0	0	0	0	0	44	0
N#CC1=C(N)N(c2ccc(Br)cc2)C2=C(C(=O)CCC2)C1c1cccnc1 (stereo not drawn)	0	0	0	?	0	42.3	0
Cc1cccc(C)c1NC(=O)CCc1nnc2ccc(N3CCCC3)nn12	0	0	0	0	0	0	-
Clc1ccc(C(c2ccccc2)N2CCN(c3ccccn3)CC2)cc1 (stereo not drawn)	0	0	0	?	0	0	-
CCN(CC)C(=O)C1=C(C)N(CCCOC)C(=O)C(CC(=O)NCCN2CCOCC2)C1 (stereo not drawn)	-	-	0	-	-	0	-
O=C(c1ccco1)N1N=C(c2cccs2)CC1c1ccc(F)cc1 (stereo not drawn)	0	0	0	0	0	46	0
C=CCNC(=S)/N=c1/ccccn1CCC	0	0	0	0	0	51	0
COc1ccc(C(C)C)cc1S(=O)(=O)Nc1cccnc1	-	-	0	-	-	0	-
CCc1ccc2nc(N3CCN(C)CC3)c(C#N)cc2c1	0	0	0	0	0	43.5	0

Screens from PubChem BioAssay.
